Results from ChEMBL document CHEMBL1135702, “Antitumor polycyclic acridines. 8.(1) Synthesis and telomerase-inhibitory activity of methylated pentacyclic acridinium salts” (J Med Chem, 2002).

Columns and labels:
[1] = Growth inhibition in the NCI 60 cell panel; format: functional; conditions: Homo sapiens
[2] = molecular target: Telomerase reverse transcriptase (Homo sapiens, UniProt O14746); assay: Inhibition of telomerase activity using TRAP assay
Method in brief: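 Telomerase came from lysates of exponentially growing A2780 cells (CHAPS buffer, 30 min on ice, 0.1 mM AEBSF), using 40 ng protein. TS primer was extended in TRAP buffer (pH 8.3, 68 mM KCl) with 50 μM dNTPs and [α-³²P]dCTP, compound at various final concentrations, for 20 min at 25 °C. After 85 °C inactivation, the CX primer was added with Taq for 31 PCR cycles. Products were read by phosphoimaging or scintillation counting.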

[3] = Selectivity index (GI50/Telomerase IC50)

Chain of Telomerase reverse transcriptase (O14746 whole entry): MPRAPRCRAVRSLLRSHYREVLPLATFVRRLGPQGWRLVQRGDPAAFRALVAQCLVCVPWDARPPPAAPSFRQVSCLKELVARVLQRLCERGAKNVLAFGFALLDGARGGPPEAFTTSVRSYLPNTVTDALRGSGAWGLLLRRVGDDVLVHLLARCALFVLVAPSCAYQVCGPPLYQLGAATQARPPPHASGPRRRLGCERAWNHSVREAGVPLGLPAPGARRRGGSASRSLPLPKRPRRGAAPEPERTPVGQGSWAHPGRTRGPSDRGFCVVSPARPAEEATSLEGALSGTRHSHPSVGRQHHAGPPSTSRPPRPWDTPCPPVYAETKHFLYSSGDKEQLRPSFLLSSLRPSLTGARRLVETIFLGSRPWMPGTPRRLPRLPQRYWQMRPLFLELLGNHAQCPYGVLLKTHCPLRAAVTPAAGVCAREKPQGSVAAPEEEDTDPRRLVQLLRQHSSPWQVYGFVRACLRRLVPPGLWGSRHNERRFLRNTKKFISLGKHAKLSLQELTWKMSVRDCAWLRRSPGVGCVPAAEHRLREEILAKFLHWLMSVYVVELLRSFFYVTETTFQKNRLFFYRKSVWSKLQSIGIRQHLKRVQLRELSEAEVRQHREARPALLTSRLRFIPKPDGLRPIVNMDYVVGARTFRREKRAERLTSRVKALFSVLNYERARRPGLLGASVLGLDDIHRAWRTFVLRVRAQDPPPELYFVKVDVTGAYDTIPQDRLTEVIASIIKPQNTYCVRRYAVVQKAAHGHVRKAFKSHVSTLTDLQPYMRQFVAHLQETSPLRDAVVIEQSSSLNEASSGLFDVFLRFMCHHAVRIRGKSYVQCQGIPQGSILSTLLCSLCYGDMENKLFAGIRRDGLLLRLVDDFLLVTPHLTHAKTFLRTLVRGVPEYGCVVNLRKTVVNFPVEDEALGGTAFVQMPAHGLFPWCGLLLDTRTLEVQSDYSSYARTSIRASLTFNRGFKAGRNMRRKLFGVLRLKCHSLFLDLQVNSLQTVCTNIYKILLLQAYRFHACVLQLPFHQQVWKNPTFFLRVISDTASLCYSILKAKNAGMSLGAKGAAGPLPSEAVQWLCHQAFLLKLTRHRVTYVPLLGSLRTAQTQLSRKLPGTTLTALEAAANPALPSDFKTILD

Row | Structure (SMILES) | IC50 [2] [nM] | SI [3] | GI50 [1] [nM]
1 | c1ccc2c(c1)Nc1cccc3cc4[n+](c-2c13)CCC4 | – | – | 90
2 | Cc1cc2c3c([n+](C)c4ccccc4c3c1)-c1ccccc1N2C | 760 | 1.7 | 1290
3 | CCN1c2ccccc2-c2c3c1cc(C)cc3c1ccccc1[n+]2CC | 2000 | 0.5 | 1100
4 | CN1c2ccccc2-c2c3c1cccc3c1ccccc1[n+]2C | 380 | – | –

Now from value to compound, other results behind:

Row | IC50 [2] [nM] | SI [3] | Structure (SMILES) | GI50 [1] [nM]
5 | 330 | 40 | Cc1cc2c3c([n+](C)c4ccc(F)cc4c3c1)-c1cc(F)ccc1N2C | 13200
6 | 250 | 1.8 | Cc1ccc2c(c1)-c1c3c(cc(C)cc3c3cc(C)ccc3[n+]1C)N2C | 410
7 | 250 | 17 | Cc1cc2c3c([n+](C)c4ccc(Cl)cc4c3c1)-c1cc(Cl)ccc1N2C | 4170
